From ChEMBL document CHEMBL4002631, “Synthesis, antimycobacterial and cytotoxic activity of α,β-unsaturated amides and 2,4-disubstituted oxazoline derivatives” (Bioorg Med Chem Lett, 2017)
Converted amounts (≈) assume the structure as drawn.

Assays:
[1] = system: Mycobacterium tuberculosis; assay: Antimycobacterial activity against isoniazid/rifampicin/ethambutol-sensitive Mycobacterium tuberculosis H37Rv after 4 days by Alamar blue assay; assay type: functional; settings: 96 h
Summary of the method: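 Microplate Alamar blue assay against M. tuberculosis H37Rv (sensitive to isoniazid, rifampicin and ethambutol) and a clinical isolate resistant to all three drugs. Compounds were tested at 256, 128, 64, 32, 16, 8, 4, 2 and 1 µg/mL. Isoniazid, rifampicin, ethambutol and ofloxacin controls were run under the same conditions. MIC is given in µg/mL and converted to µM.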

[2] = system: Liver; assay: Toxicity in Sprague-Dawley rat liver assessed as histological damage at 5 to 30 ug/ml after 24 hrs by hematoxylin and eosin staining-based bright field microscopic method; assay type: tissue-based
Summary of the method: (§1)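 Ex-vivo 3D assay using precision-cut rat liver slices. Slices were cultured for 24 h at 5, 15 and 30 µg/mL, with compound dissolved in DMSO. Controls were medium alone and 0.5% DMSO (negative), with isoniazid as the reference. Read-out was histopathology of H&E-stained sections under bright-field light microscopy (40x), scoring hepatic cords, portal triads, central veins, inflammatory infiltrate and necrosis.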

[3] = system: Liver; assay: Toxicity in Sprague-Dawley rat liver assessed as presence of periportal inflammatory infiltrate at 5 to 30 ug/ml after 24 hrs by hematoxylin and eosin staining-based bright field microscopic method; assay type: tissue-based; summary of the method: as §1
[4] = system: Liver; assay: Toxicity in Sprague-Dawley rat liver assessed as centrilobular necrosis at 5 to 30 ug/ml after 24 hrs by hematoxylin and eosin staining-based bright field microscopic method; assay type: tissue-based; summary of the method: as §1

SMILES	MIC [1] [µM]	also measured
O=C(/C=C/c1ccc(F)cc1)N[C@H](CO)Cc1ccccc1	26.7 (≈ 7.99 µg/mL)	
C(=C\c1ccc(OCc2ccccc2)cc1)/C1=N[C@@H](Cc2ccccc2)CO1	10.8 (≈ 3.99 µg/mL)	
C(=C\c1ccccc1)/C1=N[C@@H](Cc2ccccc2)CO1	60.8 (≈ 16 µg/mL)	
CO[C@H]1/C=C/O[C@@]2(C)Oc3c(C)c(O)c4c(O)c(c(/C=N/N5CCN(C)CC5)c(O)c4c3C2=O)NC(=O)/C(C)=C\C=C\[C@H](C)[C@H](O)[C@@H](C)[C@@H](O)[C@@H](C)[C@H](OC(C)=O)[C@@H]1C [RIFAMPIN]	4.8 (≈ 3.95 µg/mL)	
COc1ccc(/C=C/C(=O)N[C@H](CO)Cc2ccccc2)cc1	25.6 (≈ 7.97 µg/mL)	
O=C(/C=C/c1cccs1)N[C@H](CO)Cc1ccccc1	55.6 (≈ 16 µg/mL)	
CC1COc2c(N3CCN(C)CC3)c(F)cc3c(=O)c(C(=O)O)cn1c23 (centres undefined) [OFLOXACIN]	< 2.7	
COc1ccc(/C=C/C2=N[C@@H](Cc3ccccc3)CO2)cc1	13.6 (≈ 3.99 µg/mL)	Activity [2]: Non-Toxic
Fc1ccc(/C=C/C2=N[C@@H](Cc3ccccc3)CO2)cc1	14.2 (≈ 3.99 µg/mL)	
O=C(/C=C/c1ccc(Cl)cc1)N[C@H](CO)Cc1ccccc1	25.3 (≈ 7.99 µg/mL)	
O=C(/C=C/c1ccccc1)N[C@H](CO)Cc1ccccc1	56.8 (≈ 16 µg/mL)	
NNC(=O)c1ccncc1 [ISONIAZID]	< 7.2	Activity [3]: Toxic; Activity [4]: Toxic
C(=C\c1cccs1)/C1=N[C@@H](Cc2ccccc2)CO1	29.7 (≈ 8 µg/mL)	
Clc1ccc(/C=C/C2=N[C@@H](Cc3ccccc3)CO2)cc1	26.9 (≈ 8.01 µg/mL)	
O=C(/C=C/c1ccc(OCc2ccccc2)cc1)N[C@H](CO)Cc1ccccc1	41.2 (≈ 16 µg/mL)	
CC[C@@H](CO)NCCN[C@@H](CC)CO [ETHAMBUTOL]	39.1 (≈ 7.99 µg/mL)	
